Reference: ChEMBL document CHEMBL3351316, “Scaffold hopping approach on the route to selective tankyrase inhibitors” (Eur J Med Chem, 2014)

Tests used:
[1] = target: Protein mono-ADP-ribosyltransferase PARP14 (Homo sapiens) (UniProt Q460N5); test: Inhibition of human recombinant PARP14 at 100 uM incubated for 1 hr using NAD+, biotinylated NAD+ and activated DNA by luminescence based assay
Summary of the method: (§1)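 Recombinant PARP enzyme reactions were run in duplicate for 1 h at rt on histone-coated plates in Tris·HCl pH 8.0 buffer with NAD+, biotinylated NAD+ and activated DNA. Detection used streptavidin-HRP for 30 min at rt, then a chemiluminescent developer. % inhibition = 100 − % activity, scaled between the no-compound (100%) and no-enzyme (0%) signals.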

[2] = target: Poly [ADP-ribose] polymerase 2 (Homo sapiens) (UniProt Q9UGN5); test: Inhibition of human recombinant PARP2 incubated for 1 hr using histone substrate at 1 uM by luminescence based assay; summary of the method: as §1
[3] = Lipophilicity, log D of the compound at pH 7.4; format: physicochemical; conditions: buffer
[4] = target: T1, Poly [ADP-ribose] polymerase tankyrase-1 (Homo sapiens, UniProt O95271); test: Inhibition of GST-tagged human recombinant TNKS1 incubated for 1 hr using NAD+, biotinylated NAD+ and activated DNA by luminescence based assay
T1 sequence (O95271 whole entry): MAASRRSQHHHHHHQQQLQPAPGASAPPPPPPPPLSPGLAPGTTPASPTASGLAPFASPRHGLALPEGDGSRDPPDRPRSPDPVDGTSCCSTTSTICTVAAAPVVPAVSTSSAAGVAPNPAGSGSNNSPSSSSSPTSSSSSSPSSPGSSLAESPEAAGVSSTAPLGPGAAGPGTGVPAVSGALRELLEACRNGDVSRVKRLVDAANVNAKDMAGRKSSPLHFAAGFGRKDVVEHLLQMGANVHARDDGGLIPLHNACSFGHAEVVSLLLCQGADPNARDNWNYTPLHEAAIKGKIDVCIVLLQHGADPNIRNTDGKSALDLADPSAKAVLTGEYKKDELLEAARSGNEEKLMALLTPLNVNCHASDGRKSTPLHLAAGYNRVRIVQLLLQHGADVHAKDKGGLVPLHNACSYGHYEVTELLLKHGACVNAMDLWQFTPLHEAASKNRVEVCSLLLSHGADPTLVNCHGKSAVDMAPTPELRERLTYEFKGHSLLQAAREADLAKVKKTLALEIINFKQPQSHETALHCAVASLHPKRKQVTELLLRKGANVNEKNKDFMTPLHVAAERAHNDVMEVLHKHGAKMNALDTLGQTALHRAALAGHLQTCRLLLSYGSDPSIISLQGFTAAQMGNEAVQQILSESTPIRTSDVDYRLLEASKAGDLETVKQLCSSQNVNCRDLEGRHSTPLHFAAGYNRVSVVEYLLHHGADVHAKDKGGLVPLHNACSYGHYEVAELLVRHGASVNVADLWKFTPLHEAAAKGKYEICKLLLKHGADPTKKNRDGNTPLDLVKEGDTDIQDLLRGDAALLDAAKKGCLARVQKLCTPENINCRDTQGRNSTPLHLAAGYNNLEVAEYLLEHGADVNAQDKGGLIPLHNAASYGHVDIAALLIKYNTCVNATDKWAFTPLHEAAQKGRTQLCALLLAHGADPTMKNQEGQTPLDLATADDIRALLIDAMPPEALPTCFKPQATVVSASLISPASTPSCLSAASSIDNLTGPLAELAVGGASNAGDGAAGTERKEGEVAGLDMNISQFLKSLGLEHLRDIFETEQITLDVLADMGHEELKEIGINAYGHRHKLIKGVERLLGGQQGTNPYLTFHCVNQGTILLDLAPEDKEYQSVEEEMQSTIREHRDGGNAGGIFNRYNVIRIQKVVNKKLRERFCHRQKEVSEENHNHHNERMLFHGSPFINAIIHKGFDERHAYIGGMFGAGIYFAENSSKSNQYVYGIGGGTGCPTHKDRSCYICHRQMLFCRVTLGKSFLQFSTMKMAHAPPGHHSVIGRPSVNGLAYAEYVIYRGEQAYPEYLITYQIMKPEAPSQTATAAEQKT

[5] = target: Tankyrase 1/2 (Homo sapiens) (UniProt Q9H2K2+O95271); test: Inhibition of tankyrase in human DLD1 cells assessed as reduction in Wnt activity at 10 uM after 24 hrs by TCF-luciferase reporter gene assay; format: cell-based; conditions: DLD-1
Summary of the method: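 DLD-1 cells were transduced with a TOP-TCF firefly luciferase lentivirus plus a renilla luciferase lentivirus (1:20), with renilla used to normalise for infection efficiency. Compound was tested at 10 μM for 24 h, with DMSO as the negative control. Cells were then lysed for dual-luciferase read-out, and activity was taken as the TOP/RL ratio. Data are the average of at least three separate experiments ± SD.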

[6] = target: Poly [ADP-ribose] polymerase 2 (Homo sapiens) (UniProt Q9UGN5); test: Inhibition of human recombinant PARP2 incubated for 1 hr using histone substrate at 10 uM by luminescence based assay; summary of the method: as §1

Sequence of Poly [ADP-ribose] polymerase 2 (Homo sapiens) (Q9UGN5 whole entry): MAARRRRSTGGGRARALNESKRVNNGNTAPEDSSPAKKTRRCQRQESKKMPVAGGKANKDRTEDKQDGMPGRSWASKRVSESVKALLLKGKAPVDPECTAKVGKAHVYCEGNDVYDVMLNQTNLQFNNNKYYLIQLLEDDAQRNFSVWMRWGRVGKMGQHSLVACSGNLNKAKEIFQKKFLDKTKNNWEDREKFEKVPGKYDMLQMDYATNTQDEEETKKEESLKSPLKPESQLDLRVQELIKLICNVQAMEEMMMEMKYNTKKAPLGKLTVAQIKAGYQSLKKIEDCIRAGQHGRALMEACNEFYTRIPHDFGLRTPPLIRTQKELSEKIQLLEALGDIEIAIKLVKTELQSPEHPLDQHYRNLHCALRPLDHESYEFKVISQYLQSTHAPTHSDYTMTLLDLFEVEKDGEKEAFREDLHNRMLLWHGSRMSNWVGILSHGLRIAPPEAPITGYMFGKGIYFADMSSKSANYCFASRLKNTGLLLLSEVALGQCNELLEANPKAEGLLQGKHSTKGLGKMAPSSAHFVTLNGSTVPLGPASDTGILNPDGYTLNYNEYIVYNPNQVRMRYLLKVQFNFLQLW
Sequence of Tankyrase 1/2 (Homo sapiens) (Q9H2K2 whole entry, looked up, one chain of several): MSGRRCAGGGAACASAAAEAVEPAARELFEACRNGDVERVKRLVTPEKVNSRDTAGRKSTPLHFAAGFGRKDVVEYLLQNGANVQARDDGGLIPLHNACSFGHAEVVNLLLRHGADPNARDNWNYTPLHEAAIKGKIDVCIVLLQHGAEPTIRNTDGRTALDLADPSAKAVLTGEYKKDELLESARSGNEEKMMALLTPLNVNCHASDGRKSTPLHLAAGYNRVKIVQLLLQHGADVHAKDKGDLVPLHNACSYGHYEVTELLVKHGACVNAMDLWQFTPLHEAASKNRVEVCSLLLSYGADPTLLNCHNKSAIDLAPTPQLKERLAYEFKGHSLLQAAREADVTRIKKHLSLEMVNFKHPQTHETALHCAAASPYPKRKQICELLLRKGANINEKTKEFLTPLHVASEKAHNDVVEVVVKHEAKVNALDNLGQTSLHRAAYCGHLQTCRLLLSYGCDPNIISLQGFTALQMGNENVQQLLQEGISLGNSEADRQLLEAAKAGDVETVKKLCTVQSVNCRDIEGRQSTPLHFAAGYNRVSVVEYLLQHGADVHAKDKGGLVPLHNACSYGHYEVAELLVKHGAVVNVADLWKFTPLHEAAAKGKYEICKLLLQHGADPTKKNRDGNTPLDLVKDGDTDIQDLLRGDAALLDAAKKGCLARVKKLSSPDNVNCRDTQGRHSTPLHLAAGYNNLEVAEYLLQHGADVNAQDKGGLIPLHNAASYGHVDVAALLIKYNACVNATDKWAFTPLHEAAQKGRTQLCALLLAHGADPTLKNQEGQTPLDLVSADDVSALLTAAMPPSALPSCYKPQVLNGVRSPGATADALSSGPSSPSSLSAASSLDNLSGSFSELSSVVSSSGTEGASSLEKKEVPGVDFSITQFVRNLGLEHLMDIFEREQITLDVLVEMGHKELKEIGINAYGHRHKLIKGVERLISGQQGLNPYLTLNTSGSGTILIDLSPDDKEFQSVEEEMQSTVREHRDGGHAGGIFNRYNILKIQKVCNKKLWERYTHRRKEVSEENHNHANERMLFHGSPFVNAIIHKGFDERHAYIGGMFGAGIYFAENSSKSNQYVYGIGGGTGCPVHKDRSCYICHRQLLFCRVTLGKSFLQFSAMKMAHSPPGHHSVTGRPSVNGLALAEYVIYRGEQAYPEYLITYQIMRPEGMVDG
Sequence of Protein mono-ADP-ribosyltransferase PARP14 (Homo sapiens) (Q460N5 whole entry): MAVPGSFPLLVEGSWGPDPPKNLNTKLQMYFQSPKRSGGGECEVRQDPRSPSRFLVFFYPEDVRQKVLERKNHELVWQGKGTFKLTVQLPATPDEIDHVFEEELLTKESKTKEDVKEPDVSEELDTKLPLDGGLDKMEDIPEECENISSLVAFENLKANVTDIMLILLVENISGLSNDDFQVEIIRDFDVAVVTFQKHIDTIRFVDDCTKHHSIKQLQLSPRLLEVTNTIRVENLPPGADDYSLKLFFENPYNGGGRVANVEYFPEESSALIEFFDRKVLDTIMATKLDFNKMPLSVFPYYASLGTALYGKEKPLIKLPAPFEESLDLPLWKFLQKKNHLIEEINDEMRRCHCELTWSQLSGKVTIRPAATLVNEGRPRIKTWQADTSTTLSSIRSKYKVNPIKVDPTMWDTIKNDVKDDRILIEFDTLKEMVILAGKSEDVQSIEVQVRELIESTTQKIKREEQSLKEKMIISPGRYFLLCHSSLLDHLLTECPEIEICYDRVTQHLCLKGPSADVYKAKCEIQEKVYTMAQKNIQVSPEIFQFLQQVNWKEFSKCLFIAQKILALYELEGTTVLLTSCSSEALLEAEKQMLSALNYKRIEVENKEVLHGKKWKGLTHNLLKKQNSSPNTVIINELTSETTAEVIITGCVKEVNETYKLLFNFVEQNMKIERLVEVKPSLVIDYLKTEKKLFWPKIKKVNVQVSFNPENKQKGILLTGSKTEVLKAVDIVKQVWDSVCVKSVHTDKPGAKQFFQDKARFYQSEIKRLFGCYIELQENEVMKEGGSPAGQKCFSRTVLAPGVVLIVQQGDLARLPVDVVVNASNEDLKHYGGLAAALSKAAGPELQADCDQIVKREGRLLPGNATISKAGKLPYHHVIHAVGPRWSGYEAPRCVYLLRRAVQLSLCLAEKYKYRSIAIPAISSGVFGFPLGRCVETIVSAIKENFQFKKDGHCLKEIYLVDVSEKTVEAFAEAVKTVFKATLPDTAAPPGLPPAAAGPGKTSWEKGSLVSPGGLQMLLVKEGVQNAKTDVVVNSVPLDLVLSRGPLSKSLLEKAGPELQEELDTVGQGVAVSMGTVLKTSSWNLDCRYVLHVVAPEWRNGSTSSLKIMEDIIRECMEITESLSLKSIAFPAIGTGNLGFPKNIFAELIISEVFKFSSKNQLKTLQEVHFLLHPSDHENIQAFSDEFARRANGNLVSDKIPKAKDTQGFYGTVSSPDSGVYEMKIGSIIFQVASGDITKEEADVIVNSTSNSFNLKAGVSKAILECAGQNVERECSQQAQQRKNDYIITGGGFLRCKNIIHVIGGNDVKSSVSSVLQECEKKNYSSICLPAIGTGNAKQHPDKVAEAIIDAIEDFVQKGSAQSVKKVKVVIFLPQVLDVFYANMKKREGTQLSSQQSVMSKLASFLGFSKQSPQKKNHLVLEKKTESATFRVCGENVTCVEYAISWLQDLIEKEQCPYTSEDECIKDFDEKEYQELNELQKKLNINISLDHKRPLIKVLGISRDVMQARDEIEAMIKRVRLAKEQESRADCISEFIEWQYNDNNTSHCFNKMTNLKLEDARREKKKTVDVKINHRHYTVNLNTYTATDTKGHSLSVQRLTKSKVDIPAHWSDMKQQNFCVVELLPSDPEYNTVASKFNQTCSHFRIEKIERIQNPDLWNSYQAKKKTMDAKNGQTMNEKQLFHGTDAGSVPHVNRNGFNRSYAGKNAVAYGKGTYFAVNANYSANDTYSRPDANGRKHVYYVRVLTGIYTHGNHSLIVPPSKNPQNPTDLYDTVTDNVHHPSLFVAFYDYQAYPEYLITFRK

SMILES | inhibition [1] [%] | inhibition [2] [%] | logD [3] | IC50 [4] [nM] | inhibition [5] [%] | inhibition [6] [%]
COc1cccc(/C=C/C(=O)O)c1 | 17 | – | – | – | – | –
O=c1[nH]c(-c2ccccc2)cc2ccsc12 | – | 26 | 2.53 | – | – | –
O=c1[nH]c(-c2ccccc2)cc2c1sc1ccccc12 | – | 11 | 3.63 | 181 | – | –
O=c1[nH]c2ccccc2c2ccsc12 | – | 91 | 2.65 | – | – | –
COc1ccc2c(c1)[nH]c(=O)c1sc3ccc(OC)cc3c12 | – | 12 | 3.43 | – | – | –
O=c1[nH]ccc2ccsc12 | – | 24 | 1.24 | – | – | –
O=c1[nH]c2ccccc2c2c1sc1ccccc12 | – | 14 | 3.75 | 90 | – | –
O=c1[nH]ccc2c1sc1ccccc12 | – | 34 | 3.62 | – | – | –
O=c1[nH]c(-c2cccs2)nc2c1sc1ccccc12 | – | 9 | 3.52 | – | – | –
Oc1cc(-c2ccccc2)c2ccccc2n1 | – | 3 | 3.03 | – | – | –
O=c1[nH]c(C2CCCCC2)nc2c1sc1ccccc12 | – | 14 | 3.89 | – | – | –
COc1ccc2c(c1)nc(O)c1sc3ccccc3c12 | – | 27 | 3.59 | – | 37 | –
O=c1[nH]c(-c2ccccc2)nc2c1sc1ccccc12 | – | 0 | 3.62 | – | – | –
O=c1[nH]c2cc(O)ccc2c2c1sc1ccccc12 | – | 64 | 3.43 | – | – | –
Cc1ccc(-c2nc3c(sc4ccccc43)c(=O)[nH]2)cc1 | – | 4 | 4.13 | 19.4 | – | –
COc1ccc2sc3c(O)nc4ccccc4c3c2c1 | – | 17 | 3.59 | – | 21 | –
O=c1[nH]c2ccccc2c2c1sc1ccc(O)cc12 | – | 93 | 3.44 | – | – | –
O=c1[nH]c(-c2ccccc2)nc2c3c(sc12)CCCC3 | – | 11 | 4.11 | – | – | –
Oc1nc(-c2ccc(C(F)(F)F)cc2)nc2c1CSCC2 | – | – | – | – | – | 100
